The source of these data is ChEMBL document CHEMBL3425410, “Specificity and inhibitory mechanism of andrographolide and its analogues as antiasthma agents on NF-κB p50” (J Nat Prod, 2015).

The source made the active and inactive calls. The calls are words filed in the database; no cut-off is given here.

The target in series [1] is T1, Nuclear factor NF-kappa-B p105 subunit (Homo sapiens) (UniProt P19838).
T1 sequence (whole entry): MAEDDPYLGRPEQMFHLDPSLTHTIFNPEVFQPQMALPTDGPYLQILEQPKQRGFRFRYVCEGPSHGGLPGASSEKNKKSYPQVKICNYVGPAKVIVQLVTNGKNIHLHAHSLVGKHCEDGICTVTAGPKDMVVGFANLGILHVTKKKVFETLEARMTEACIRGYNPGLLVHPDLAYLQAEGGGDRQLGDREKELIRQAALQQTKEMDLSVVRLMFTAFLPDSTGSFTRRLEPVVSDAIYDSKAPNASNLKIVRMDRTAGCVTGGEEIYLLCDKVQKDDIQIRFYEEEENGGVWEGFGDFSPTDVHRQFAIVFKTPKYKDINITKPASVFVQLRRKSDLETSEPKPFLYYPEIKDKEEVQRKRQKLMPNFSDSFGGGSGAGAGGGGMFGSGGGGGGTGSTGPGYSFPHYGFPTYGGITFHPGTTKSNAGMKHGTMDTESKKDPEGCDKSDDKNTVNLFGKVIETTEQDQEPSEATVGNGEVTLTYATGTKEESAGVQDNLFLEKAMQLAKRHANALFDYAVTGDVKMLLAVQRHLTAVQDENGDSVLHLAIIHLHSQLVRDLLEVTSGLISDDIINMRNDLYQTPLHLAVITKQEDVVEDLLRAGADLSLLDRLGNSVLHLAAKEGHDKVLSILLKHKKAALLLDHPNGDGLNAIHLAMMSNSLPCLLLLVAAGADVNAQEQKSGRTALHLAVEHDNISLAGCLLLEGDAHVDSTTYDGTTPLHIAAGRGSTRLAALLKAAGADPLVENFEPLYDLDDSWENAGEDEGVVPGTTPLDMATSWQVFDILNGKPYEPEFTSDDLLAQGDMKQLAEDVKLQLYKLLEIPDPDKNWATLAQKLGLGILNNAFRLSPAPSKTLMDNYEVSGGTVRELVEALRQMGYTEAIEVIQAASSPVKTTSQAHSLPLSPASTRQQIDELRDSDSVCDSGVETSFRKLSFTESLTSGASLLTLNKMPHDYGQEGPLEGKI
As to the kind of experiment: Binding affinity to 6His-tagged recombinant human NF-kappaB p50 N-terminal domain expressed in Escherichia coli BL21 (DE3) at 4:1 compound to protein molar ratio after 2 hrs by mass spectrometric analysis. An outline of the steps: (§1)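 Recombinant 6His-tagged p50 NTD (E. coli BL21(DE3), Ni-NTA then Superdex 200 gel filtration, dialysed into PBS) at 20 μM, incubated with compound in PBS with 1 mM EDTA, 10 μM β-mercaptoethanol, 5% glycerol (v/v), 37 °C, 2 h. Acetic acid quench, reversed-phase column, ESI-MS at m/z 500–3000. Reaction extent scored from adduct versus unbound protein across rising molar ratios.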

Series [2] addresses T2, Nuclear factor NF-kappa-B p105 subunit (Homo sapiens, UniProt P19838).
T2 sequence (P19838 whole entry): T1 sequence (whole entry)
As to the kind of experiment: (§2) Inhibition of TNF-alpha-stimulated NF-kappaB p50 (unknown origin) expressed in HEK293 cells preincubated for 4 hrs followed by TNF-alpha challenge measured after 24 hrs by secreted alkaline phosphatase reporter assay. It counts as cell-based. An outline of the steps: (§3)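 HEK293 stably transfected with NF-κB/SEAP, grown in DMEM/10% FBS/500 μg/mL G418 and seeded at ~2 × 10^5 cells/well to ~70% confluence. Pretreated 4 h with rising compound concentrations or 0.05% DMSO, then TNF-α 10 ng/mL for 24 h. Secreted SEAP measured by kit, with TNF-α-induced untreated cells as 100%. Quadruplicates, mean; IC50 from the concentration curve.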
(In general: Reporter assays use an easily measured gene product as a stand-in for the process of interest.)

Series [3] in a line: Cytotoxicity against human Jurkat T cells assessed as appearance of early apoptotic cells at 25 uM after 24 hrs by annexin V-FLUOS/propidium iodide staining-based flow cytometric analysis. It counts as cell-based. An outline of the steps:
(§4)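 Jurkat T lymphocytes kept at 37 °C, 5% CO2 in RPMI1640 with 10% FBS and 1% streptomycin/penicillin. Exposed to 25 μM compound for 24 h, then stained with annexin-V-FLUOS and propidium iodide and read by flow cytometry. Viable cells are negative for both stains.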

Series [4] can be described thus: Cytotoxicity against human Jurkat T cells assessed as appearance of late apoptotic cells at 25 uM after 24 hrs by annexin V-FLUOS/propidium iodide staining-based flow cytometric analysis. It counts as cell-based. An outline of the steps:
as §4
(In flow cytometry, cells or beads pass a laser one at a time.)

A short description of series [5]: Cytotoxicity against human Jurkat T cells assessed as appearance of necrotic cells at 25 uM after 24 hrs by annexin V-FLUOS/propidium iodide staining-based flow cytometric analysis. Format: cell-based. In short, it runs like this:
as §4

A short description of series [6]: Cytotoxicity against human Jurkat T cells assessed as appearance of viable cells at 25 uM after 24 hrs by annexin V-FLUOS/propidium iodide staining-based flow cytometric analysis. It counts as cell-based. The note with it: read-out: Activity. In short, it runs like this:
as §4

The target in series [7] is T1, Nuclear factor NF-kappa-B p105 subunit (Homo sapiens). As to the kind of experiment: Binding affinity to 6His-tagged recombinant human NF-kappaB p50 N-terminal domain expressed in Escherichia coli BL21 (DE3) up to 10:1 compound to protein molar ratio after 2 hrs by mass spectrometric analysis. An outline of the steps:
as §1

Series [8] has the same target. As to the kind of experiment: Inhibition of TNF-alpha-stimulated NF-kappaB p50 (unknown origin) expressed in HEK293 cells at 1 to 100 uM preincubated for 4 hrs followed by TNF-alpha challenge measured after 24 hrs by secreted alkaline phosphatase reporter assay. It counts as cell-based. An outline of the steps: as §3
A short description of series [9]: Cytotoxicity against human Jurkat T cells assessed as apoptosis after 24 hrs by annexin V-FLUOS/propidium iodide staining-based flow cytometric analysis. It counts as cell-based. An outline of the steps:
as §4

In series [10] the target is T1, Nuclear factor NF-kappa-B p105 subunit (Homo sapiens). The description is as §2. It counts as cell-based. In short, it runs like this:
as §3

Series [11] shares this target. Nature of the series: Binding affinity to 6His-tagged recombinant human NF-kappaB p50 N-terminal domain expressed in Escherichia coli BL21 (DE3) up to 50:1 compound to protein molar ratio after 2 hrs by mass spectrometric analysis. An outline of the steps: as §1

Usually IC50 stands for the concentration that gives 50% inhibition. A higher IC50 goes with a need for much substance. In the case of `C=C1CC[C@@H]2[C@](C)(COC(C)=O)[C@H](OC(C)=O)CC[C@@]2(C)[C@@H]1C/C=C1\C=COC1=O`, the result in [1] was Active. Also, in [2], the IC50 turned out to be 11.1 µM. Moreover, the Activity in series [3] is listed as 38.24%; in series [4], 47.95%; in [5], 0.24%. Further, in series [6], the viability at 24 h, 25 µM amounted to 13.6%.
For the compound `C=C1CC[C@@H]2[C@](C)(CO)[C@H](O)CC[C@@]2(C)[C@@H]1C/C=C1\C=COC1=O`, the result in [7] was inactive. Moreover, in [8], the inhibition result was “inactive”. Further, the Activity came out at 15.55% in [3], 1.57% in series [4] and 0.3% in series [5]. Further, the viability at 24 h, 25 µM in series [6] was 82.6%.
As for `C[C@]1(CO)[C@H]2CCC(=O)[C@@H](C/C=C3\CCOC3=O)[C@]2(C)CC[C@H]1O`, the result in series [7] was inactive. Further, the inhibition result in series [8] was “inactive”. Further, the values for the Activity in series [3], in series [4] and in [5] were 6.29%, 5.52% and 0.33%, respectively. In addition, the viability at 24 h, 25 µM in [6] came to 87.9%.
`C=C1CC[C@@H]2[C@](C)(CO[C@@H]3O[C@H](CO)[C@@H](O)[C@H](O)[C@H]3O)CCC[C@@]2(C)[C@@H]1CCC1=CCOC1=O` [NEOANDROGRAPHOLIDE]: in [9], the Activity result is “Non-toxic”. Also, in series [7], the outcome was inactive. Moreover, the inhibition result in series [10] is “inactive”.
As for `C=C1CC[C@@H]2[C@](C)(CO)[C@H](O)CC[C@@]2(C)[C@@H]1C/C=C1/C(=O)OC[C@H]1O` [ANDROGRAPHOLIDE], the IC50 in series [2] stood at 49.6 µM. The Activity in [3] is 35.3%; in [4] it was 9.1%; in series [5] it was 1.39%. The viability at 24 h, 25 µM in series [6] turned out to be 54.2%.
Regarding `C[C@]1(CO)[C@H]2CCC(=O)[C@@H](C/C=C3/SC(=S)NC3=O)[C@]2(C)CC[C@H]1O`, the result in series [7] was inactive. For the same compound, the inhibition entry in series [8] is “inactive”. Also, the Activity is recorded as 6.91% in series [3], 7.96% in [4] and 1.05% in series [5]. In addition, in series [6], the viability at 24 h, 25 µM amounted to 84.1%.
For the compound `C=C1CC[C@@H]2[C@](C)(CO)[C@H](O)CC[C@@]2(C)[C@@H]1/C=C/C1=CCOC1=O`, the result in [11] was Active. Besides, the inhibition entry in series [8] was “inactive”. Moreover, the Activity in [3] amounted to 10.89%; in series [4], 1.31%; in series [5], 0.25%. The viability at 24 h, 25 µM in series [6] is 87.5%.
In the case of `C=C1CC[C@@H]2[C@](C)(CO)[C@H](O)CC[C@@]2(C)[C@@H]1CCC1=CCOC1=O` [DEOXYANDROGRAPHOLIDE], in series [9], the Activity entry is “Non-toxic”. In addition, the result in series [7] was inactive. Besides, the inhibition entry in series [10] is “inactive”.
